From ChEMBL document CHEMBL4145642, “Natural Inhibitors of the RhoA-p115 Complex from the Bark of Meiogyne baillonii” (J Nat Prod, 2018)

Experiments:
[1] = biological target: T1, Rho guanine nucleotide exchange factor 1 (Homo sapiens) (UniProt Q92888); assay: (§1) Inhibition of p115 DHPH22 domain (395 to 766 residues) (unknown origin) interaction with GDP-loaded His-tagged RhoA F25N mutant (1 to 180 residues) assessed as reduction in BODIPY-GTP-GDP exchange at 200 uM pretreated for 30 mins followed by RhoA addition by fluorescence based spectrophotometric method relative to control
T1 sequence (whole entry): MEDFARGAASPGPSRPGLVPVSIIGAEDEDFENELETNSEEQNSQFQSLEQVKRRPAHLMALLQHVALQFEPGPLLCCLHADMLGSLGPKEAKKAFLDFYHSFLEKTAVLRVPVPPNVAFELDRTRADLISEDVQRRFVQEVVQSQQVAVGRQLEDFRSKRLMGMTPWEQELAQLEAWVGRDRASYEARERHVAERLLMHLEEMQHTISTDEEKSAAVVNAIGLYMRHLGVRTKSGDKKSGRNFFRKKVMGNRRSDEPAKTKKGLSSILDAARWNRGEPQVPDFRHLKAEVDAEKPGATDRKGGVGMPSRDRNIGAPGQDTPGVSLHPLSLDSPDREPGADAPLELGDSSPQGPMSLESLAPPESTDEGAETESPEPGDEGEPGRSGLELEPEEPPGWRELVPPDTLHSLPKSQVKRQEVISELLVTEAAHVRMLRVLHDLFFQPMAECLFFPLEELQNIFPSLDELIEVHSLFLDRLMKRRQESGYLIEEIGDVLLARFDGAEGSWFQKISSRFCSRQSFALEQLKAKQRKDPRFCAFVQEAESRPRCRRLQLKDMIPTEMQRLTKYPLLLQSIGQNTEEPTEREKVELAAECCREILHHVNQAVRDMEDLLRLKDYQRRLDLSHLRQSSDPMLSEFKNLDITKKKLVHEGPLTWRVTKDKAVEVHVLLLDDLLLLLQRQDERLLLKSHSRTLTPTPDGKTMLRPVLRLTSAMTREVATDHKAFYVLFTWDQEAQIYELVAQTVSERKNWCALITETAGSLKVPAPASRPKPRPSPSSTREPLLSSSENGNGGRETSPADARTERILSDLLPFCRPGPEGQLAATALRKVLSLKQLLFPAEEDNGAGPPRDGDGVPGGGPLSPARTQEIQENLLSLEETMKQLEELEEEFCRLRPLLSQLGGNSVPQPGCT

[2] = biological target: T2, Neuroepithelial cell-transforming gene 1 protein (Homo sapiens) (UniProt Q7Z628); assay: as §1, with “Net1 (149” for “p115 DHPH22 domain (395”, “501” for “766”
T2 sequence (whole entry): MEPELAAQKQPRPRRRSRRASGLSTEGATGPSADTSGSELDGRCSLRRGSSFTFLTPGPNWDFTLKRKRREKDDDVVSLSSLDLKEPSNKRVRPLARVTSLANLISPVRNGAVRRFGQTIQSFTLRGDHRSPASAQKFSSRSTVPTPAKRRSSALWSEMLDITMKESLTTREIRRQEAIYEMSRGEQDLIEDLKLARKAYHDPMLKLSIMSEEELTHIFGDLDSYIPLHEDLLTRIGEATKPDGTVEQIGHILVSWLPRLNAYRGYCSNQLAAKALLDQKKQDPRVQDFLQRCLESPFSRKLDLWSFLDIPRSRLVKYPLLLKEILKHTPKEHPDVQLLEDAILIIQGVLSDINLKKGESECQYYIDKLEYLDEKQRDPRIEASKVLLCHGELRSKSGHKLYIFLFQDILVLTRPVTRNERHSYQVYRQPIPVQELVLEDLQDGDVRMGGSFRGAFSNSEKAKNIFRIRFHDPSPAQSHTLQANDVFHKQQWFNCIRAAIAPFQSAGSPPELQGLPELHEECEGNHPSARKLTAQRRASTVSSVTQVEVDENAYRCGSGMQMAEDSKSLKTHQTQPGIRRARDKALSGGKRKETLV

[3] = biological target: Rho guanine nucleotide exchange factor 1 (Homo sapiens, UniProt Q92888, F25N); assay: Inhibition of p115 DHPH22 domain (395 to 766 residues) (unknown origin) interaction with GDP-loaded His-tagged RhoA F25N mutant (1 to 180 residues) assessed as reduction in BODIPY-GTP-GDP exchange pretreated for 30 mins followed by RhoA addition by fluorescence based spectrophotometric method
[4] = biological target: Neuroepithelial cell-transforming gene 1 protein (Homo sapiens, UniProt Q7Z628, F25N); assay: Inhibition of Net1 (149 to 501 residues) (unknown origin) interaction with GDP-loaded His-tagged RhoA F25N mutant (1 to 180 residues) assessed as reduction in BODIPY-GTP-GDP exchange pretreated for 30 mins followed by RhoA addition by fluorescence based spectrophotometric method
Summary of the method: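 Exchange is started with 0.1 μM GDP-loaded His-RhoA F25N (1−180). Fluorescence (ex 480/em 540 nm) is read every minute, and initial rate is taken over the first 15 min. Controls are run with and without GEF.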

inhibition [1] [%]	inhibition [2] [%]	IC50 [3] [µM]	Compound	IC50 [4] [µM]
1	5	–	COc1cc(C)c2c(c1)Oc1c(cc(OC)cc1C(=O)O)OC2=O	–
0	–	–	C=CCC/C=C/C#CC#CCCCCCCCC[C@H]1C(=O)O[C@H](C)[C@@H]1OC(C)=O	–
0	5	–	COc1c(O)cc2c3c(cc4c(O)cccc4c13)NC2=O	–
50.5	–	187	COc1cc(C)c2c(c1C=O)Oc1c(c(C)c(O)c3c1C(O)OC3=O)OC2=O (stereo unspecified) [STICTIC ACID]	–
0	4	–	COc1c(O)cc2c3c(cc4ccccc4c13)NC(=O)C2=O	–
0	–	–	C=CCC/C=C\C#CC#CCCCCCCC1=C[C@@H](C)OC1=O	–
10	–	–	C=CCC/C=C/C#CC#CCCCCCC[C@H]1C(=O)O[C@H](C)[C@@H]1OC(C)=O	–
0	–	–	C=CCC/C=C\C#CC#CCCCCCC[C@H]1C(=O)O[C@H](C)[C@@H]1OC(C)=O	–
0	–	–	C=CCC/C=C/C#CC#CCCCCCCCC(=O)O	–

Compound	inhibition [1] [%]	inhibition [2] [%]	IC50 [3] [µM]	IC50 [4] [µM]
CN1CCc2cc3c(c4c2c1cc1ccccc14)OCO3 [DEHYDROROEMERINE]	21	83	–	120
